Source: paper PMC9303875 (Clinical Pharmacology in Drug Development, 2022)
Where two headings read alike, the source gives them in different places. Marks after values point to notes of the source that are not given here.

Experiments:
[1] = system: plasma 2-HG; assay: Plasma 2-HG pharmacodynamics in patients with newly diagnosed mIDH1/2 AML; type: in vivo, human; conditions: for reduction of mean trough plasma 2-HG concentrations (up to): after multiple doses, combined with chemotherapy; for mean reduction in plasma 2-HG concentration: enasidenib started C1D1, by induction C1D14
Method in brief: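 Plasma was sampled within 30 min predose and at 0.5, 2, 4, 6, 8 (and 24, per footnote) h on induction C1D1/C1D14 and consolidation C1D1; the delayed-start cohort was sampled on C1D8/C1D21. 2-HG was measured by surrogate-analyte (¹³C₅ 2-HG) LC-MS/MS, LLOQ 30 ng/mL, with BLQ set to LLOQ. AUEC0-8, AUEC0-24, BAUEC0-24 and Rtrough used actual times. C1D14 reductions were grouped by best overall response: CR; IR (CRi, CRp, MLFS, PR); NR (SD, PD).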

[2] = system: bone marrow 2-HG; assay: Bone marrow 2-HG pharmacodynamics in patients with newly diagnosed mIDH1/2 AML; type: in vivo, human; conditions: after multiple doses; combined with chemotherapy
Method in brief: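 Bone marrow aspirates from patients on oral ivosidenib or enasidenib once daily plus chemotherapy. 2-HG was quantified by LC-MS/MS using a qualified surrogate analyte method, with ¹³C₅ 2-HG as the surrogate for calibrators and QCs. LLOQ was 10 ng/mL, and BLQ values were set to LLOQ. Percentage reduction from baseline was computed using actual times relative to dosing.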

[3] = system: mIDH1 R/R AML; conditions: patients with mIDH1 R/R AML; ivosidenib 500 mg once daily; cited from earlier work
[4] = cited from earlier work
[5] = type: in vivo, human; conditions: for time to steady-state PK based on Ctrough: continuous once-daily dosing combined with chemotherapy
Method in brief: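 Samples were taken predose and 0.5–8 h (24 h per footnote) post-dose with once-daily dosing. AUC0-24, Cmax, tmax and Ctrough were derived using actual times, and predose BLQ values were set to 0. Accumulation ratio was C1D14/C1D1 or C1D21/C1D8 of induction. Steady state was judged from Ctrough across cycles, and consolidation data pooled both regimens (ME or ARA-C).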

[6] = system: CYP3A4; conditions: healthy participants; cited from earlier work
[7] = system: 2-HG; conditions: ivosidenib 500 mg once daily single agent, cited from earlier work
[8] = system: 2-HG; conditions: cited from earlier work; for plasma 2-HG reduction from baseline, maximum / plasma 2-HG reduction from baseline, median: enasidenib 100 mg once daily
[9] = cited from earlier work; remark: listed apart in the source
[10] = system: advanced mIDH2 hematologic malignancies; conditions: cited from earlier work
[11] = system: IDH2-R172; conditions: preclinical and in vitro data; cited from earlier work
[12] = ivosidenib 500 mg QD + chemotherapy, Consolidation C1D1
[13] = ivosidenib 500 mg QD + chemotherapy, Induction C1D1
[14] = ivosidenib 500 mg QD + chemotherapy, Induction C1D14
[15] = ivosidenib 500 mg QD + chemotherapy, Induction C1D14 / induction C1D1
[16] = enasidenib 100 mg QD + chemotherapy, Consolidation C1D1
[17] = enasidenib 100 mg QD starting day 1 + chemotherapy, Induction C1D1
[18] = enasidenib 100 mg QD starting day 1 + chemotherapy, Induction C1D14
[19] = enasidenib 100 mg QD starting day 8 + chemotherapy, Induction C1D8
[20] = enasidenib 100 mg QD starting day 8 + chemotherapy, Induction C1D21

## N#Cc1ccnc(N2C(=O)CC[C@H]2C(=O)N(c2cncc(F)c2)[C@H](C(=O)NC2CC(F)(F)C2)c2ccccc2Cl)c1 [Ivosidenib, ivosidenib]
[1]
  reduction of mean trough plasma 2-HG concentrations (up to): ≤ 99%
[1]; [12]
  %BAUEC0-24 (percentage reduction of plasma 2-HG based on AUEC0-24), mean (RSD%): 91.0 (16.9); 28%
  %Rtrough (percentage reduction of plasma 2-HG at the end of a dosing interval), mean (RSD%): 90.7 (17.2); 28%
  Plasma 2-HG AUEC0-24, mean (RSD%): 1090 (39.8); 29 ng • h/mL
[1]; [13]
  %BAUEC0-24 (percentage reduction of plasma 2-HG based on AUEC0-24), mean (RSD%): 53.0 (30.5); 48^b %
  %Rtrough (percentage reduction of plasma 2-HG at the end of a dosing interval), mean (RSD%): 80.8 (28.1); 48^b %
[1]; [14]
  %BAUEC0-24 (percentage reduction of plasma 2-HG based on AUEC0-24), mean (RSD%): 90.0 (23.8); 46%
  %Rtrough (percentage reduction of plasma 2-HG at the end of a dosing interval), mean (RSD%): 89.8 (23.9); 46%
  Plasma 2-HG AUEC0-24, mean (RSD%): 1120 (51.8); 47 ng • h/mL
[2]
  reduction of mean trough bone marrow 2-HG concentrations (up to): up to 99%
[3]
  overall response rate (ORR): 41.6%
[4]; ivosidenib 500 mg once daily single agent, after a single dose
  half-life: 93 h
[4]; ivosidenib 500 mg once daily single agent, after multiple doses
  accumulation ratio: ≈ 2 fold
[4]; ivosidenib 500 mg once daily single agent
  time to steady state based on observed Ctrough: ≤ 14 days
[4]; patients, phase 1 single-agent study
  ivosidenib clearance with concomitant moderate or strong CYP3A4 inhibitors: decreased
[5]
  time to steady-state PK based on Ctrough: ≤ 14 days
[5]; [12]
  Racc AUC0-24 (accumulation ratio based on AUC0-24), mean (SD): 1.38 (0.83); 24
  Racc Cmax (accumulation ratio based on Cmax), mean (SD): 1.21 (0.69); 30
[5]; [15]
  Racc AUC0-24 (accumulation ratio based on AUC0-24), mean (SD): 2.35 (1.2); 38
  Racc Cmax (accumulation ratio based on Cmax), mean (SD): 1.69 (0.71); 49
[6]
  AUC parameters when coadministered with itraconazole: increased
  Cmax when coadministered with itraconazole: unaffected
[7]; after multiple doses
  patients achieving a ≥90% reduction in plasma 2-HG concentrations: 71%
[7]
  reduction in bone marrow 2-HG concentrations: > 90%

## CC(C)(O)CNc1nc(Nc2ccnc(C(F)(F)F)c2)nc(-c2cccc(C(F)(F)F)n2)n1 [Enasidenib, enasidenib]
[8]; IDH2-R140Q mutations
  plasma 2-HG reduction from baseline, maximum: 99%
  plasma 2-HG reduction from baseline, median: 93%
[8]; IDH2-R172K mutations
  plasma 2-HG reduction from baseline, maximum: 94%
  plasma 2-HG reduction from baseline, median: 28%
[8]; enasidenib dose of 100 mg
  median reduction in 2-HG concentrations from baseline: 90.4%
[8]; enasidenib doses of <100 mg
  median reduction in 2-HG concentrations from baseline: 92.4%
[8]; enasidenib doses of >100 mg
  median reduction in 2-HG concentrations from baseline: 93.1%
[1]
  reduction of mean trough plasma 2-HG concentrations (up to): ≤ 99%
[1]; [16]
  %BAUEC0-24 (percentage reduction of plasma 2-HG based on AUEC0-24), mean (RSD%): 80.6 (25.1); 21%
  %Rtrough (percentage reduction of plasma 2-HG at the end of a dosing interval), mean (RSD%): 77.1 (37.8); 21%
  Plasma 2-HG AUEC0-24, mean (RSD%): 1800 (116.1); 21 ng • h/mL
[1]; [17]
  %BAUEC0-24 (percentage reduction of plasma 2-HG based on AUEC0-24), mean (RSD%): 18.7 (108.0); 57%
  %Rtrough (percentage reduction of plasma 2-HG at the end of a dosing interval), mean (RSD%): 37.8 (68.2); 57%
[1]; [18]
  %BAUEC0-24 (percentage reduction of plasma 2-HG based on AUEC0-24), mean (RSD%): 85.0 (24.7); 45%
  %Rtrough (percentage reduction of plasma 2-HG at the end of a dosing interval), mean (RSD%): 84.7 (24.6); 45%
  Plasma 2-HG AUEC0-24, mean (RSD%): 2030 (134.4); 45 ng • h/mL
[1]; [19]
  %BAUEC0-24 (percentage reduction of plasma 2-HG based on AUEC0-24), mean (RSD%): 73.9 (28.1); 16%
  %Rtrough (percentage reduction of plasma 2-HG at the end of a dosing interval), mean (RSD%): 82.8 (18.0); 16%
  Plasma 2-HG AUEC0-24, mean (RSD%): 3960 (72.5); 16 ng • h/mL
[1]; [20]
  %BAUEC0-24 (percentage reduction of plasma 2-HG based on AUEC0-24), mean (RSD%): 83.1 (34.6); 15%
  %Rtrough (percentage reduction of plasma 2-HG at the end of a dosing interval), mean (RSD%): 82.3 (40.5); 15%
  Plasma 2-HG AUEC0-24, mean (RSD%): 1670 (130.2); 15 ng • h/mL
[1]; patients with IDH2-R140 mutations (n = 41)
  mean reduction in plasma 2-HG concentration: 89.3%
[1]; patients with IDH2-R172 mutations (n = 14)
  mean reduction in plasma 2-HG concentration: 76.9%
[1]; enasidenib starting on induction C1D1, following the first enasidenib dose
  arithmetic mean percentage reduction of plasma 2-HG based on BAUEC0-8: 7.1%
[1]; enasidenib starting on induction C1D8, at C1D8
  reduction in plasma 2-HG AUEC0-8: 71.6%
[1]; in this study, enasidenib combined with chemotherapy
  median 2-HG reduction: > 75%
[2]
  reduction of mean trough bone marrow 2-HG concentrations (up to): up to 99%
[9]; enasidenib single agent
  terminal half-life: ≈ 137 hours
  time to steady state: ≤ 29 days
[9]; once-daily administration, ref data on file
  accumulation: ≈ 10 fold
[10]; all patients receiving enasidenib 100 mg once daily
  ORR: 38.5%
[10]; enasidenib 100 mg once daily, patients with IDH2-R140 mutations
  ORR: 35.4%
[10]; enasidenib 100 mg once daily, patients with IDH2-R172 mutations
  ORR: 53.3%
[5]
  time to steady-state PK based on Ctrough: ≤ 14 days
[5]; [16]
  Racc AUC0-24 (accumulation ratio based on AUC0-24), mean (SD): 7.93 (4.29); 18
  Racc Cmax (accumulation ratio based on Cmax), mean (SD): 7.15 (4.59); 24
[11]
  potency against IDH2-R172 compared with IDH2-R140: less potent
